Data reported in paper PMC9662183 (Journal of medicinal chemistry, 2022).
Entries after “also recorded” stand apart in the source; their conditions may differ.

How the values were obtained:
[1] = Stability in simulated gastric fluid; format: in vitro ADME
Procedure, shortened: (§1)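 Test compound at 1 μM final was incubated at 37 °C in CD-1 mouse plasma, or in simulated gastric or intestinal fluid made per the USP National Formulary. Samples were taken at 0, 5, 15, 30, 60, 120 and 240 min and quenched with 3 volumes of acetonitrile/1% formic acid, then centrifuged. Prodrug and released parent were measured by HPLC-UV (Fmoc-Cl derivatization, 254 nm) and/or LC-MS/MS (MRM), and t1/2 was calculated.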

[2] = Conversion of prodrugs into ψ-GSH in brain homogenate; format: in vitro ADME, mouse; details: freshly prepared brain homogenates containing proteinase inhibitors
[3] = Conversion of prodrugs into ψ-GSH in liver homogenate; format: in vitro ADME, mouse; details: liver homogenates
[4] = Brain and plasma distribution study in CD-1 mice; format: in vivo, mouse; details: CD1 mice
[5] = test system: i.c.v. Aβ1–42-injected C57BL/6 mice; test: Spontaneous alternation T-maze in i.c.v. Aβ1–42-injected mice; format: in vivo, mouse; details: for T-maze alternation rate: mouse, in vivo, po, 250 mg/kg
GFAP and Iba1 staining = format: in vivo, mouse; details: i.c.v. Aβ-injected mice, 250 mg/kg oral
brain GSH = test: Quantitation of GSH in brain of i.c.v. Aβ-injected mice; format: in vivo, mouse; details: 250 mg/kg oral
[6] = test system: glyoxalase enzyme pathway (AGE content); test: Brain advanced glycation endproducts; format: in vivo, mouse; details: i.c.v. Aβ-injected mice, 250 mg/kg oral
[7] = Stability in mouse liver homogenate; format: in vitro ADME; details: for Half-life, tissue homogenate liver: mouse liver homogenate, 1 μM, 37 °C
[8] = Stability in simulated intestinal fluid; format: in vitro ADME; details: SIF, 1 μM, 37 °C
Procedure, shortened: as §1

[9] = Stability in mouse plasma; format: in vitro ADME; details: mouse plasma (CD-1), 1 μM, 37 °C
Procedure, shortened: as §1

[10] = Stability in mouse brain homogenate; format: in vitro ADME; details: 1 μM, 37 °C
[11] = test system: glyoxalase pathway (D-lactate); test: Brain D-lactate measurement; format: in vivo, mouse; details: wild type C57BL/6 mice, 500 mg/kg oral, multiple time points

Row | conversion into / release of ψ-GSH in brain homogenate [2] | conversion into / release of ψ-GSH in liver homogenate [3] | Compound | T-maze alternation rate [5] | Iba1 staining in dorsal hippocampus (GFAP and Iba1 staining) | brain reduced GSH compared to the Aβ-only group (brain GSH) | brain total AGE content versus Aβ1–42 group [6] | Half-life, plasma [9] [h] | Half-life, tissue homogenate liver [7] [h] | further results
1 | – | – | CC(=O)SC[C@H](NC(=O)NC[C@H](N)C(=O)O)C(=O)NCC(=O)O [prodrug 1, NH2-γ-L-Glz[-L-Cys(SAc)-Gly-OH]-OH] | – | – | – | – | – | – | half-life at 1 μM ([1]; simulated gastric fluid (SGF)): ~24 h
2 | relatively higher and sustained release | relatively higher and sustained release | CCOC(=O)SC[C@H](NC(=O)NC[C@H](N)C(=O)OC1CCCC1)C(=O)NCC(=O)OC1CCCC1 [prodrug 6, NH2-γ-L-Glz[-L-Cys(SCOOEt)-Gly-OcPe]-OcPe] | – | – | – | – | – | – | major metabolite in liver homogenate incubates ([7]; liver homogenate): thiocarbonate cleavage product
3 | detected | detected | N-Ethyloxycarbonyl-γ-L-Glz[-L-Cys(SCOOEt)-Gly-OH]-OH [prodrug 7] | effective in improving the alternation behavior | significantly reduced | significantly increased | significantly reduced | 113.6 | 1.30 | Half-life, GI tract gastric phase ([1]; SGF, 1 μM, 37 °C): 17.96 h; Half-life, GI tract intestinal phase [8]: 24.24 h; Half-life, tissue homogenate brain [10]: 9.79 h; T-maze repetitive arm entries ([5]; oral treatment, 250 mg/kg once a day, Aβ-only 3.22 ± 0.27): 1.00 ± 0.31; GFAP staining in dorsal hippocampus (GFAP and Iba1 staining): significant reduction; astrocytic and microglial reactivity (GFAP, Iba1) in dentate gyrus (GFAP and Iba1 staining): Mitigation; brain D-lactate release [11]: immediate spike
4 | – | – | NH2-γ-L-Glz[-L-Thz-Gly-OH]-OH [prodrug 4] | – | – | – | – | 30.64 | 115.5 | –

Row | Compound | conversion into / release of ψ-GSH in brain homogenate [2] | conversion into / release of ψ-GSH in liver homogenate [3] | T-maze alternation rate [5] | Iba1 staining in dorsal hippocampus (GFAP and Iba1 staining) | brain reduced GSH compared to the Aβ-only group (brain GSH) | brain total AGE content versus Aβ1–42 group [6] | Half-life, plasma [9] [h] | Half-life, tissue homogenate liver [7] [h] | further results
5 | Cl.N[C@@H](CNC(=O)N[C@@H](CS)C(=O)NCC(=O)OC1CCCC1)C(=O)OC1CCCC1 [prodrug 5, HCl.NH2-γ-L-Glz[-L-Cys(SH)-Gly-OcPe]-OcPe] | relatively higher and sustained release; also recorded: detected | relatively higher and sustained release; also recorded: detected | effective in improving the alternation behavior | significantly reduced | significantly increased | significantly reduced | – | – | plasma Cmax versus ψ-GSH ([4]; 250 mg/kg oral, comparison ψ-GSH 500 mg/kg i.p.): increased Cmax; brain levels of ψ-GSH after prodrug administration versus ψ-GSH treatment ([4]; prodrug 250 mg/kg oral vs ψ-GSH 500 mg/kg i.p.): lower than; relative brain AUC ([4]; prodrug 250 mg/kg oral, 2-6 h): 1.22 nmol·h/mg tissue
